MrgX1 PAM: allosterically activates human MrgX1 receptor signaling. Q96LB2. MrgX1-HEK293, Fluo-4 calcium flux, FDSS; stronger effect = higher value. B-score at 10 µM. 0.63% of 310,000 active. AID 588675;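 active = plate-corrected calcium response at least 3 library SD above typical, normal starting fluorescence, not activating the receptor alone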;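 also: compound read alongside a low EC10 to EC30 dose of BAM8-22 agonist; peak minus trough fluorescence over baseline measured at the second addition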
Target sequence (Q96LB2 whole entry, looked up): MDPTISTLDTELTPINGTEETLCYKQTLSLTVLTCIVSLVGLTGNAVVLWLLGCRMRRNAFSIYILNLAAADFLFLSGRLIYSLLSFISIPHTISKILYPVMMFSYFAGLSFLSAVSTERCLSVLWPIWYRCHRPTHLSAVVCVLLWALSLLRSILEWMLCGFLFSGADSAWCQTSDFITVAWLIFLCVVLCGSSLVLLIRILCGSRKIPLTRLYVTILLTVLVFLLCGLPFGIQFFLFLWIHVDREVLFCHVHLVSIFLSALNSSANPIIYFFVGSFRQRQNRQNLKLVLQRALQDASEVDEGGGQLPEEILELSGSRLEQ
RGS4 inh: human RGS4 inhibition. P49798. 0.45% of 310,000 active. B-score at 10 µM. HEK293 M3R/RGS4 inducible, Fluo-4 calcium flux; stronger effect = higher value; triggered by carbachol at its EC20. AID 463165;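 active = B-score, a plate-corrected calcium signal, over three deviations above library mean, with baseline fluorescence within five deviations of library mean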;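 also: RGS4 expression induced by doxycycline in cells with stable M3 receptor; B-score is computed from the integrated fluorescence ratio over baseline after carbachol; higher B-score means a larger calcium signal and so more RGS4 inhibition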
Target sequence (P49798 whole entry, looked up): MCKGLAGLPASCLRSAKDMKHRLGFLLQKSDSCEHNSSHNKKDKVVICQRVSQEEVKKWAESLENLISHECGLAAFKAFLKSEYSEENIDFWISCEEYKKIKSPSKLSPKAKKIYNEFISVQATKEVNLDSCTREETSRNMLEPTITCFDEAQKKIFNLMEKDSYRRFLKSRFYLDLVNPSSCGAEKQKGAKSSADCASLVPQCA
MrgX1 ag: activates human MrgX1 receptor signaling. Q96LB2. MrgX1-HEK293 cells, Fluo-4 calcium fluorescence, agonist mode; stronger effect = higher value. B-score at 10 µM. 0.44% of 310,000 active;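 active = calcium response B-score plate-corrected fluorescence ratio at least 3 library SD, with starting fluorescence B-score inside 5 SD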
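Material: MrgX1-expressing HEK293 cells; input: 15,000 cells per well; doses: test compound given as first of three sequential additions; schedule: overnight plating before 1 h dye loading; technique: Fluo-4 NW calcium-flux fluorescence, kinetic read; evaluation: baseline-normalised fluorescence change ratio, B-scored; control set: plate-wise positive and negative controls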
MrgX1 antagonist: antagonists of human MrgX1 receptor. Q96LB2. AID 588676. 1.3% of 310,000 active. B-score at 10 µM. MRGX1-HEK293 calcium flux, Fluo-4, BAM8-22 antagonism; stronger effect = lower value;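 active = calcium-response B-score plate-corrected more than 3 library SD below zero, starting fluorescence within 5 deviations, no agonist response on first addition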;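 also: peak minus trough fluorescence over baseline after final BAM8-22 challenge near maximal dose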
RGS4 act: potentiators or activators of RGS4; HEK293 M3R/inducible RGS4, carbachol calcium flux Fluo4; stronger effect = lower value; B-score at 10 µM; 0.92% of 310,000 active; AID 463111;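 active = B-score of the integrated calcium signal more than 4 SD below the library mean, with starting fluorescence not abnormally high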;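 also: negative B-score means reduced calcium response which marks RGS4 activation or potentiation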
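Assay system: HEK293 FlpIn-TREx cells, stable M3R, doxycycline-inducible RGS4 / Probe or stimulus: carbachol, ECmax concentration / Times: overnight RGS4 induction, 30 min dye load 37 °C, 20 min compound RT / Signal: kinetic calcium fluorescence imaging with Fluo4-AM dye, 2 µM / Measure: Agonist-evoked peak-minus-minimum fluorescence over baseline, integrated ratio, B score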
RGS4 act valid: RGS4 activation, validation assay. shares compounds with RGS4 act. HEK293 M3R/RGS4 inducible, carbachol calcium flux Fluo4. inhibition, % at 10 µM. 89% of 1,100 active. AID 602282;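 active = inhibition above 3 SD of the buffer control wells, cut at about 41% in these data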;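 also: signal is the integrated peak-minus-minimum Fluo4 fluorescence over baseline ratio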
M3R Ca counter: counter-screen for RGS4 activators: effect in non-induced cells; inhibition, % at 10 µM; HEK293 M3R non-induced RGS4, Fluo4 calcium flux; after carbachol challenge at its EC90; AID 602283; 82% of 1,100 active; shares compounds with RGS4 act;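 active = inhibition exceeding 3 SD of buffer-only control wells, cut at about 26% in these data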;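 also: percent drop in integrated peak-minus-baseline over baseline Fluo4 ratio after carbachol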
RGS4 uninduced: counter-screen for RGS4 inhibitors: effect in non-induced cells | shares compounds with RGS4 inh | HEK293 M3R non-induced, carbachol calcium Fluo-4; submaximal (EC20) carbachol stimulus; buffer wells 0%, carbachol control wells 100% | activity (percent), % at 10 µM | 20% of 1,900 active | AID 493000; call rule not given here;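 also: RGS4 induction absent so cells express M3R without RGS4; higher means more calcium signal and flags a non-specific hit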
RGS4 inh ctr2: second counter-screen for RGS4 inhibitors: non-induced cells without carbachol. shares compounds with RGS4 inh. HEK293 M3R/RGS4 non-induced, Fluo-4 calcium, no carbachol; normalised: buffer wells 0%, carbachol wells 100%. calcium response (agonist-mode artifact), % at 10 µM. 22% of 1,900 active;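 active = duplicate-averaged calcium rise in uninduced cells above buffer wells' mean plus 5 SD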
MrgX1 ag confirm: confirmation of human MrgX1 receptor agonists. MrgX1-HEK293, Fluo-4 calcium fluorescence, FDSS. activation, % at 10 µM. shares compounds with MrgX1 ag. 78% of 600 active. AID 602412;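 active = calcium signal rise, corrected for plate position, at least 3 library SD high, with starting brightness within 5 such deviations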
MrgX1 allo conf: confirmation of human MrgX1 receptor positive allosteric modulators; shares compounds with MrgX1 PAM; MrgX1-HEK293, Fluo-4 calcium fluorescence, FDSS; activation (ratio percentage), % at 10 µM; 13% of 1,200 active; AID 602413;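 active = ratio at least 3 SD above the weak peptide control, stable starting fluorescence, no direct agonism earlier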;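 also: compound followed by low BAM8-22 agonist challenge near EC20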
MrgX1 ant reconf: confirmation of human MrgX1 receptor antagonists; shares compounds with MrgX1 antagonist; MrgX1-HEK293, BAM8-22 calcium flux, Fluo-4; stronger effect = lower value; remaining BAM8-22 calcium response % of control (stronger effect = lower value), % at 10 µM; 19% of 2,300 active; AID 602420;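 active = remaining agonist calcium response no higher than 100% minus 3 SD of agonist-only control wells, with starting fluorescence near control levels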;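 also: agonist BAM8-22 given at a near maximal EC90 to ECmax level; peak minus minimum fluorescence divided by baseline after agonist addition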
HEK293 Ca flux: activity in parental HEK293 cells lacking MrgX1; shares compounds with MrgX1 antagonist; Fluo-4 calcium fluorescence, FDSS; fluorescence ratio F(max-min)/F0 at 10 µM; 2% of 4,000 active; AID 624111;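 active = duplicate-averaged calcium fluorescence ratio at least three times the standard deviation of buffer wells, a nonspecific response in parental cells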
HEK293 Ca counter: MrgX1 allosteric activator counter-screen hit in parental HEK293 cells; parental HEK293 calcium flux, Fluo-4 fluorescence ratio; stronger effect = higher value; shares compounds with MrgX1 antagonist; 0.4% of 4,000 active; fluorescence ratio F(max-min)/F0 at 10 µM;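 active = calcium fluorescence ratio, averaged over duplicates, at least 3 SD of the buffer-well ratio, meaning a nonspecific response in receptor-free cells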;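 also: untransfected parental HEK293 lacking MrgX1 used as counterscreen for MrgX1 allosteric activators; fluorescence change taken during the second addition on a kinetic imager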
HEK293 Ca cntr2: counter-screen for MrgX1 activators: effect in parental HEK293 cells; shares compounds with MrgX1 antagonist; Fluo-4 calcium fluorescence (FDSS); stronger effect = higher value; fluorescence ratio F(max-min)/F0 at 10 µM; 8.7% of 4,000 active; AID 624115;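 active = calcium fluorescence ratio at least three times the spread of buffer wells, meaning a non-specific response in parental cells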
Of the large screens only hits and unclear results are named; the others gave an inactive call (follow-up assays come after a bar, where shown). Sampled rows, rich in hits. Any-hit rate of the full collection: about 3.5%.

CCCN(CCC)C(=O)c1ccc2c(c1)S(=O)(=O)c1ccccc1C2=O	none
CN(C(=O)COC(=O)C1CSC2(C)CCC(=O)N12)c1ccccc1 (stereo unspecified)	none
CCOC(=O)CCc1c(C)nc2cc(-c3ccccc3OC)[nH]n2c1=O	none
COc1ccc(Nc2nnc(-c3ccc(O)cc3)c3ccccc23)cc1	MrgX1 antagonist -8.4, RGS4 act -9.3 | RGS4 act valid 82 | M3R Ca counter 43 | MrgX1 ant reconf inactive | HEK293 Ca flux inactive | HEK293 Ca counter 54 | HEK293 Ca cntr2 inactive
OC(CCN1CCOCC1)(c1ccc(Cl)cc1)C1CCCCC1 (stereo unspecified)	MrgX1 PAM 6.81, RGS4 act -9.85 | RGS4 act valid 93.0 | M3R Ca counter 94.3 | MrgX1 allo conf inactive | HEK293 Ca flux inactive | HEK293 Ca counter inactive | HEK293 Ca cntr2 inactive
CCOc1nc(NC(=O)NS(=O)(=O)c2cccc(Cl)c2)nc(-c2ccccc2)n1	none
CCCn1c(SCC(=O)NNC(=O)c2ccccc2)nnc1-c1cccnc1	none
Cc1ccc(S(=O)(=O)NNC(=O)c2ccc3ccccc3n2)cc1	none
Cc1cc(N2CCCCC2)nc2ccc(NC(=O)c3ccc(Br)o3)cc12	MrgX1 antagonist -6.9, RGS4 act -7.7 | RGS4 act valid 72 | M3R Ca counter 84 | MrgX1 ant reconf inactive | HEK293 Ca flux inactive | HEK293 Ca counter inactive | HEK293 Ca cntr2 inactive
CCOC(=O)[C@@H]1[C@H]2COc3ccc(Br)cc3[C@@H]2N2C(=O)N(c3ccc(Cl)cc3)C(=O)[C@]12C	none | RGS4 uninduced inactive | RGS4 inh ctr2 inactive
O=C(Nc1ccc(Cl)cc1)Nc1cccc2nsnc12	none
O=S(=O)(Cc1ccccc1)N1CCNCC1	none
CCCc1ccc(Oc2cn[nH]c2-c2ccc(O)c(C)c2O)cc1	MrgX1 antagonist -6.8, RGS4 act -9.1 | RGS4 act valid 93 | M3R Ca counter 94 | MrgX1 ant reconf inactive | HEK293 Ca flux inactive | HEK293 Ca counter inactive | HEK293 Ca cntr2 inactive
O=C(NNC(=O)c1ccccc1O)c1ccc(S(=O)(=O)Nc2ccccc2)cc1	none
Cc1ccc(O)c(C(=O)c2cnc3c(c2)COc2ccccc2-3)c1	MrgX1 antagonist -10, RGS4 act -9.3 | RGS4 act valid 86 | M3R Ca counter 88 | MrgX1 ant reconf inactive | HEK293 Ca flux inactive | HEK293 Ca counter inactive | HEK293 Ca cntr2 inactive
COc1cc(-c2cc(-c3ccc(N)cc3)[nH]c(=O)c2C#N)cc(OC)c1OC	RGS4 act -8 | RGS4 act valid inactive | M3R Ca counter inactive
Cc1cccc[n+]1CC(=O)N1c2ccccc2Sc2ccccc21	RGS4 act -14 | RGS4 act valid 92 | M3R Ca counter 87
Cc1nc(C)c(-c2nnc(-c3ccccc3Cl)o2)cc1C(=O)NN	none
CCCN1Cc2cccc(C(=O)NCCc3cccc(C)c3)c2C1=O	none
CSCC[C@H](NC(=O)[C@@H]1Cc2ccccc2CN1)C(=O)Nc1ccc2c(c1)OCO2	none
COc1cc(OC)cc(C(=O)NC(=S)NNC(=O)[C@H]2C[C@@H]2c2ccccc2)c1	MrgX1 ag 109, RGS4 act -11 | RGS4 act valid 84.5 | M3R Ca counter 77.3 | MrgX1 ag confirm 580.2% | HEK293 Ca flux inactive | HEK293 Ca counter inactive | HEK293 Ca cntr2 110
COC(=O)c1sc(-c2ccc(C(C)(C)C)cc2)cc1NC(=O)CSCC(=O)O	MrgX1 antagonist -5.3, RGS4 act -7.7 | RGS4 act valid 75 | M3R Ca counter 84 | MrgX1 ant reconf inactive | HEK293 Ca flux inactive | HEK293 Ca counter inactive | HEK293 Ca cntr2 inactive
CS(=O)(=O)Nc1ccc(C2=NN(S(C)(=O)=O)C(c3ccc4nccnc4c3)C2)cc1 (stereo unspecified)	none
CC1(C)Cc2c(c(-c3ccco3)nc3sc4c(NCCCO)ncnc4c23)CO1	none
COc1cccc(NC(=O)Nc2nc(-c3ccc(OC)c(OC)c3)cs2)c1	MrgX1 antagonist -7, RGS4 act -8.1 | RGS4 act valid 92 | M3R Ca counter 85 | MrgX1 ant reconf 22% | HEK293 Ca flux inactive | HEK293 Ca counter inactive | HEK293 Ca cntr2 inactive
Cc1nc(Nc2nc(CSc3nc4ccccc4[nH]3)cc(=O)[nH]2)nc2ccccc12	MrgX1 antagonist -5.17, RGS4 act -13 | RGS4 act valid 61.5 | M3R Ca counter inactive | MrgX1 ant reconf 82.7% | HEK293 Ca flux inactive | HEK293 Ca counter inactive | HEK293 Ca cntr2 inactive

Source: PubChem BioAssay
